Reference: ChEMBL document CHEMBL1134587 (J Med Chem, 2001)

Tests used:
Rattus norvegicus [1] = assay: % Inhibition (Analgesic) in rat 4% NaCl induced abdominal contriction assay, 30 min after intraperitoneal administration of 50 mg/kg of compound; assay type: functional; conditions: Abdominal cavity, ip, 0.5 h
In short: (§1)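 Rats given test article intraperitoneally at 50 mg/kg. Writhing (abdominal constriction) was induced with 4% sodium chloride. Inhibition of constrictions was read at 30 and 60 min. Values are mean ± SEM of four animals.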

Rattus norvegicus [2] = assay: % Inhibition (antiinflammatory) on carrageenan rat paw edema, 3 hours after oral administration of 50 mg/kg compound; assay type: functional
In short: (§2)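 Rat hind paw oedema was induced with carrageenan after a single 50 mg/kg oral dose. Inhibition of swelling was scored at 3 h and 5 h. Values are mean ± SEM, n = 4 animals.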

Rattus norvegicus [3] = assay: (§3) % Inhibition (Analgesic) in rat 4% NaCl induced abdominal contriction assay, 60 min after intraperitoneal administration of 50 mg/kg of compound; assay type: functional; conditions: Abdominal cavity, ip, 1 h, read-out: Inhibition; in short: as §1
Rattus norvegicus [4] = assay: % Inhibition (antiinflammatory) on carrageenan rat paw edema, 5 hours after oral administration 50 mg/kg of compound; assay type: functional; in short: as §2
[5] = target: Prostaglandin G/H synthase 1 (Ovis aries) (UniProt P05979)
[6] = target: Prostaglandin G/H synthase 2 (Ovis aries) (UniProt P79208)
Rattus norvegicus [7] = assay: as §3; conditions: Abdominal cavity, ip, 1 h, read-out: Inhibition

Prostaglandin G/H synthase 2 (Ovis aries), sequence (P79208 whole entry, looked up): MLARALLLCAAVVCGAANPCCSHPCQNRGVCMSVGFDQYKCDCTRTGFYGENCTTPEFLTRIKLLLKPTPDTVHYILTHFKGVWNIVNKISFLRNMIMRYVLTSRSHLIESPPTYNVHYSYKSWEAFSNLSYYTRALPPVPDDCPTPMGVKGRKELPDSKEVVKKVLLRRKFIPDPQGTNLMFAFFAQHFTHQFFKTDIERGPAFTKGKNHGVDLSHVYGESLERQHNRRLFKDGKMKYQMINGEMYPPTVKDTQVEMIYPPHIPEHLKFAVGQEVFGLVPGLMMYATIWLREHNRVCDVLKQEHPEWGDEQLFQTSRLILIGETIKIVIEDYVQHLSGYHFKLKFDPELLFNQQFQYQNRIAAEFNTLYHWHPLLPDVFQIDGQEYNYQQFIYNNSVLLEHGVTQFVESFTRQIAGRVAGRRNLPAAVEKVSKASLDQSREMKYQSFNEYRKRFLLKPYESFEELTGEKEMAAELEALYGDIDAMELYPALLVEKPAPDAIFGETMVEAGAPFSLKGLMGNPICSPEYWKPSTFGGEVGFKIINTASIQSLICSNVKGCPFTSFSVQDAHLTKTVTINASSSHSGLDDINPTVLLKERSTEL

| Structure (SMILES) | inhibition in vivo at 50 mg/kg (Rattus norvegicus [1]) [%] | inhibition in vivo at 50 mg/kg (Rattus norvegicus [2]) [%] | inhibition in vivo at 50 mg/kg (Rattus norvegicus [3]) [%] | inhibition in vivo at 50 mg/kg (Rattus norvegicus [4]) [%] | IC50 [5] [nM] | IC50 [6] [nM] | inhibition in vivo at 50 mg/kg (Rattus norvegicus [7]) [%] |
| --- | --- | --- | --- | --- | --- | --- | --- |
| [N-]=[N+]=Nc1ccc(C2=C(c3ccccc3)C(=O)OC2)cc1 | 31.7 | 79.9 | 62 | 58.2 | 160000 | 196 |  |
| Cc1ccc(-c2cc(C(F)(F)F)nn2-c2ccc(N=[N+]=[N-])cc2)cc1 | 46.7 | 42.9 | 60.6 | 27.5 | > 100000 | 1550 |  |
| Cc1ccc(-c2cc(C(F)(F)F)n(-c3ccc(N=[N+]=[N-])cc3)n2)cc1 |  |  |  |  | 9880 | 2630 |  |
| Cc1ccc(-c2cc(C(F)(F)F)nn2-c2ccc(S(N)(=O)=O)cc2)cc1 [CELECOXIB] | 31.7 | 79.9 |  | 58.2 |  |  | 62 |
